Data reported in ChEMBL document CHEMBL3098054, “The synthesis of novel taxoids for oral administration” (Bioorg Med Chem, 2014).

Assays:
[1] = Apparent permeability from apical to basolateral side in human Caco2 cells at 10 uM after 90 mins by LC-MS/MS analysis; type: ADME, cell-based, Caco-2; settings: Caco-2
[2] = Apparent permeability from basolateral to apical side in human Caco2 cells at 10 uM after 90 mins by LC-MS/MS analysis; type: ADME, cell-based, Caco-2; settings: Caco-2
[3] = tested on: MCF7; test: Cytotoxicity against human MCF7 cells after 72 hrs by MTT assay; type: functional, cell-based; settings: MCF7, 72 h
In short: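 MCF-7 cells exposed to compound for 72 h and read by MTT. At least six replicate wells per assay, run on three separate occasions. IC₅₀ given as mean with standard deviation.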

[4] = tested on: HeLa; test: Cytotoxicity against human HeLa cells at 1 uM after 72 hrs by MTT assay; type: functional; settings: read-out: GI
In short: (§1)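 Cells plated at 2000–5000/well, attached overnight at 37 °C. DMSO stocks (100 mM) serially diluted in medium to a final 1 µM, tested in duplicate wells. Exposure 72 h at 37 °C, 5% CO₂. MTT (5 mg/mL, 10 µL) added for 4 h. Lysis in 10% SDS / 5% isopropanol / 0.012 N HCl, then OD read at 580–680 nm.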

[5] = Efflux ratio of apparent permeability from basolateral to apical side over apical to basolateral side in human Caco2 cells at 10 uM after 90 mins by LC-MS/MS analysis; type: ADME, cell-based, Caco-2; settings: Caco-2
In short: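 Caco-2 cells cultured 21 days on 24-well inserts, TEER >250 Ω·cm². Monolayers pre-incubated in HBSS pH 7.4 at 37 °C. Compound added to the donor side at 10 µM, 37 °C, 5% CO₂, 90 min, in the A-to-B and B-to-A directions. Donor and receiver levels measured by LC-MS/MS. Papp calculated from receiver amount, membrane area 0.7 cm², time and initial donor concentration. Efflux ratio = B–A/A–B.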

[6] = tested on: A-375; test: Cytotoxicity against human A375 cells at 1 uM after 72 hrs by MTT assay; type: functional; settings: A-375, 72 h, read-out: GI
In short: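 Cells plated at 2000–5000/well, attached overnight at 37 °C. DMSO stocks (100 mM) serially diluted in medium to a final 1 µM, tested in duplicate wells. MTT (5 mg/mL, 10 µL) added for 4 h. Lysis in 10% SDS / 5% isopropanol / 0.012 N HCl, then OD read at 580–680 nm.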

[7] = tested on: NCI-H460; test: Cytotoxicity against human NCI-H460 cells at 1 uM after 72 hrs by MTT assay; type: functional; settings: NCI-H460, 72 h, read-out: GI; in short: as §1
[8] = tested on: A2780; test: Cytotoxicity against human A2780 cells at 1 uM after 72 hrs by MTT assay; type: functional; settings: A2780, 72 h, read-out: GI; in short: as §1
[9] = tested on: MCF7; test: Cytotoxicity against human MCF7 cells at 1 uM after 72 hrs by MTT assay; type: functional; settings: MCF7, 72 h, read-out: GI; in short: as §1
[10] = tested on: HL-60; test: Cytotoxicity against human HL60 cells at 1 uM after 72 hrs by MTT assay; type: functional; settings: HL-60, 72 h, read-out: GI; in short: as §1
[11] = tested on: HT-29; test: Cytotoxicity against human HT-29 cells at 1 uM after 72 hrs by MTT assay; type: functional; settings: HT-29, 72 h, read-out: GI; in short: as §1
[12] = tested on: DU-145; test: Cytotoxicity against human DU145 cells at 1 uM after 72 hrs by MTT assay; type: functional; settings: DU-145, 72 h, read-out: GI; in short: as §1

Row | Compound | Papp A→B at 1.5 h, 10 µM [1] [×10⁻⁶ cm/s] | Papp B→A at 1.5 h, 10 µM [2] [×10⁻⁶ cm/s] | IC50 [3] [nM] | inhibition of growth at 1 µM [4] [%] | efflux ratio at 1.5 h, 10 µM [5] | inhibition of growth at 1 µM [6] [%] | inhibition of growth at 1 µM [7] [%] | inhibition of growth at 1 µM [8] [%] | inhibition of growth at 1 µM [9] [%] | inhibition of growth at 1 µM [10] [%] | inhibition of growth at 1 µM [11] [%] | inhibition of growth at 1 µM [12] [%]
1 | CO[C@H]1C(=O)[C@]2(C)CC[C@H]3OC[C@@]3(OC(C)=O)[C@H]2[C@H](OC(=O)c2ccccc2)[C@]2(O)C[C@H](OC(=O)[C@H](O)[C@H](CC(C)C)NC(=O)OC(C)(C)C)C(C)=C1C2(C)C | 7.17 | 38.6 | 3.06 | 99.3 | 5.12 | – | – | – | – | – | – | –
2 | CO[C@H]1C[C@H]2OC[C@@]2(OC(C)=O)[C@H]2[C@H](OC(=O)c3ccccc3)[C@]3(O)C[C@H](OC(=O)[C@H](O)[C@@H](NC(=O)OC(C)(C)C)c4ccccc4)C(C)=C([C@@H](OC(=O)N(C)C)C(=O)[C@]12C)C3(C)C | 8.11 | 33.1 | 1.58 | 99.8 | 4.08 | 87.7 | 83.3 | 94.8 | 93.5 | 97.2 | 87.9 | 84.8
3 | CO[C@H]1C[C@H]2OC[C@@]2(OC(C)=O)[C@H]2[C@H](OC(=O)c3ccccc3)[C@]3(O)C[C@H](OC(=O)[C@H](O)[C@H](CC(C)C)NC(=O)OC(C)(C)C)C(C)=C([C@@H](OC(=O)N(C)C)C(=O)[C@]12C)C3(C)C | 8.17 | 32.6 | 1.7 | 101 | – | 89 | – | – | – | – | – | –
4 | COC(=O)O[C@H]1C(=O)[C@]2(C)[C@@H](OC)C[C@H]3OC[C@@]3(OC(C)=O)[C@H]2[C@H](OC(=O)c2ccccc2)[C@]2(O)C[C@H](OC(=O)[C@H](O)[C@@H](NC(=O)OC(C)(C)C)c3ccccc3)C(C)=C1C2(C)C | 6.91 | 29.2 | 1.4 | 99.5 | 4.22 | 103 | 80.4 | 94.1 | 95.3 | 97.4 | 87.3 | 83.3
5 | COC(=O)O[C@H]1C(=O)[C@]2(C)[C@@H](OC)C[C@H]3OC[C@@]3(OC(C)=O)[C@H]2[C@H](OC(=O)c2ccccc2)[C@]2(O)C[C@H](OC(=O)[C@H](O)[C@H](CC(C)C)NC(=O)OC(C)(C)C)C(C)=C1C2(C)C | 8.87 | 33.3 | 2.9 | 99.7 | – | – | – | – | – | – | – | –
6 | COC(=O)O[C@H]1C[C@H]2OC[C@@]2(OC(C)=O)[C@H]2[C@H](OC(=O)c3ccccc3)[C@]3(O)C[C@H](OC(=O)[C@H](O)[C@@H](NC(=O)OC(C)(C)C)c4ccccc4)C(C)=C([C@@H](OC)C(=O)[C@]12C)C3(C)C | 6.97 | 38.8 | 4.97 | 102 | 5.23 | 97.4 | 89.5 | 96.4 | 103 | 97 | 89.7 | 88.5
7 | COC(=O)O[C@H]1C[C@H]2OC[C@@]2(OC(C)=O)[C@H]2[C@H](OC(=O)c3ccccc3)[C@]3(O)C[C@H](OC(=O)[C@H](O)[C@H](CC(C)C)NC(=O)OC(C)(C)C)C(C)=C([C@@H](OC)C(=O)[C@]12C)C3(C)C | 7.16 | 36.4 | 2.81 | 100 | – | – | – | – | – | – | – | –
8 | CO[C@H]1C(=O)[C@]2(C)[C@@H](OC)C[C@H]3OC[C@@]3(OC(C)=O)[C@H]2[C@H](OC(=O)c2ccccc2)[C@]23OC(=O)O[C@H]2[C@H](OC(=O)[C@H](O)[C@@H](NC(=O)OC(C)(C)C)c2ccccc2)C(C)=C1C3(C)C | 2.83 | 18.2 | 2.1 | 98.2 | 6.42 | 89.8 | 82.2 | 94.7 | 93.5 | 95.9 | 89 | 84.7
9 | CO[C@H]1C(=O)[C@]2(C)CC[C@H]3OC[C@@]3(OC(C)=O)[C@H]2[C@H](OC(=O)c2ccccc2)[C@]23OC(=O)O[C@H]2[C@H](OC(=O)[C@H](O)[C@@H](NC(=O)OC(C)(C)C)c2ccccc2)C(C)=C1C3(C)C | 2.64 | 25.3 | 4.49 | 99.9 | 9.56 | 94.4 | 84.7 | 96 | 86.3 | 97.7 | 87.3 | 89.1
10 | CO[C@H]1C(=O)[C@@]2(C)[C@H]([C@H](OC(=O)c3ccccc3)[C@]34OC(=O)O[C@H]3[C@H](OC(=O)[C@H](O)[C@@H](NC(=O)OC(C)(C)C)c3ccccc3)C(C)=C1C4(C)C)[C@]1(OC(C)=O)CO[C@@H]1C[C@@H]2O | 0.88 | 44.7 | – | 100 | 51 | 92.5 | 82.7 | 95 | 87.1 | 97.5 | 86.6 | 86.8
11 | CO[C@H]1C(=O)[C@]2(C)[C@@H](OC(=O)N(C)C)C[C@H]3OC[C@@]3(OC(C)=O)[C@H]2[C@H](OC(=O)c2ccccc2)[C@]23OC(=O)O[C@H]2[C@H](OC(=O)[C@H](O)[C@H](CC(C)C)NC(=O)OC(C)(C)C)C(C)=C1C3(C)C | 2.4 | 5.74 | 21.2 | – | 2.39 | – | – | – | – | – | – | –
12 | COC(=O)O[C@H]1C[C@H]2OC[C@@]2(OC(C)=O)[C@H]2[C@H](OC(=O)c3ccccc3)[C@]34OC(=O)O[C@H]3[C@H](OC(=O)[C@H](O)[C@H](CC(C)C)NC(=O)OC(C)(C)C)C(C)=C([C@@H](OC)C(=O)[C@]12C)C4(C)C | 0.92 | 7.16 | 2.94 | – | 7.81 | – | – | – | – | – | – | –
13 | CC(=O)O[C@H]1C(=O)[C@@]2(C)[C@H]([C@H](OC(=O)c3ccccc3)[C@]34OC(=O)O[C@H]3[C@H](OC(=O)[C@H](O)[C@H](CC(C)C)NC(=O)OC(C)(C)C)C(C)=C1C4(C)C)[C@]1(OC(C)=O)CO[C@@H]1C[C@@H]2O [ORTATAXEL] | 2.8 | 19.2 | – | 99.5 | 6.84 | 96.7 | 85.5 | 96.4 | 88.7 | 96.5 | 87.7 | 90.6
